This is an account of results in ChEMBL document CHEMBL4251713, “Bioassay- and Chemistry-Guided Isolation of Scalemic Caged Prenylxanthones from the Leaves of Garcinia bracteata” (2018).

Where a name gives a salt, the structure may show the parent alone.

One test deals with HL-60. Description: Growth inhibition of human HL60 cells measured after 3 days by trypan blue assay. The test is classed as functional. Conditions: HL-60, 72 h. A digest of the protocol:
(§1)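 Human leukemia cells exposed to compound for 3 days. Growth assessed by trypan blue method with total cell counts, and inhibition calculated relative to untreated control cells. GI50 taken as the concentration giving 50% growth inhibition. Doxorubicin hydrochloride and gambogic acid included as positive controls.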

A further test deals with K562. Description: Growth inhibition of human K562 cells measured after 3 days by trypan blue assay. The test is classed as functional. Conditions: K562, 72 h. A digest of the protocol:
as §1

Broadly, the GI50 is the concentration giving 50% growth inhibition.

Take `C=CC(C)(C)c1c(O)cc(O)c2c1OC13C(=CC4CC1C(C)(C)OC3(CC=C(C)C)C4=O)C2=O` (centres undefined): the 50% growth inhibitory concentration (GI50) is 400 nM in the test with HL-60 and 1000 nM with K562.

Turning to `C=CC(C)(C)c1c(OC)cc(O)c2c1OC13C(=CC4CC1C(C)(C)OC3(CC=C(C)C)C4=O)C2=O` (centres undefined), the GI50 in the test on HL-60 was determined as 200 nM; in the test with K562, 800 nM.

`CC(C)=CCC[C@]1(C)C=Cc2c(O)c3c(c(CC=C(C)C)c2O1)O[C@]12C(=C[C@@H]4C[C@H]1C(C)(C)O[C@@]2(C/C=C(/C)C(=O)O)C4=O)C3=O` [GAMBOGIC ACID]: the GI50 in the test on HL-60 was 300 nM; in the test with K562, 600 nM.

On to `C=CC(C)(C)c1c(O)cc(O)c2c1O[C@]13C(C2=O)[C@@H](OC)[C@@H]2C[C@H]1C(C)(C)O[C@@]3(CC=C(C)C)C2=O` (some centres undefined), for which the GI50 with HL-60 was determined as 7300 nM; in the test with K562 it was 3400 nM.

Consider `C=CC(C)(C)c1c(O)cc(O)c2c1O[C@]13CC4[C@H]([C@@H](OC)C1C2=O)[C@@](CC=C(C)C)(OC4(C)C)C3=O` (some centres undefined), for which the GI50 with HL-60 amounted to 6500 nM; in the test with K562, 3500 nM.

For the molecule `C=CC(C)(C)c1c(O)cc(O)c2c1O[C@]13[C@H](C2=O)[C@@H](OC)[C@@H]2C[C@H]1C(C)(C)O[C@@]3(/C=C/C(C)(C)O)C2=O`, the GI50 in the test with HL-60 came out at 8800 nM; in the test with K562, 3800 nM.

Consider `COc1cccc2c1C(=O)c1c(O)c3c(c(O)c1C2=O)C[C@@](O)(C(=O)CO)C[C@@H]3O[C@H]1C[C@H](N)[C@H](O)[C@H](C)O1` [DOXORUBICIN HYDROCHLORIDE], for which the GI50 with HL-60 and in the test with K562 was 20 nM in each case.

In the case of `C=CC(C)(C)c1c(O)cc(O)c2c1OC13CC4C(C=C1C2=O)C(CC=C(C)C)(OC4(C)C)C3=O` (centres undefined), the 50% growth inhibitory concentration (GI50) in the test with HL-60 was found to be 800 nM; in the test on K562 it was 1300 nM.

With `C=CC(C)(C)c1c(O)cc(OC)c2c1OC13C(C2=O)[C@@H](OC)[C@@H]2C[C@H]1C(C)(C)O[C@@]3(CC=C(C)C)C2=O` (some centres undefined), the GI50 with HL-60 came to 3400 nM; in the test on K562, 1600 nM.

With `CC(C)=CC[C@@]12OC(C)(C)[C@H]3C[C@H](C=C4C(=O)c5c(O)cc6c(c5O[C@]431)C(C)(C)[C@H](CO)O6)C2=O`, the GI50 is 1100 nM in the test with HL-60 and 2100 nM with K562.

Take `CC(C)=CC[C@@]12OC(C)(C)[C@H]3C[C@H](C=C4C(=O)c5c(O)cc6c(c5O[C@]431)C(C)(C)[C@@H](CO)O6)C2=O`: the results for the GI50 with HL-60 and with K562 were 1100 nM and 2100 nM, respectively.

For the molecule `C=CC(C)(C)c1c(OC)cc(O)c2c1OC13CC4C(C=C1C2=O)C(CC=C(C)C)(OC4(C)C)C3=O` (centres undefined), the concentration for 50% growth inhibition (GI50) with HL-60 was 1000 nM; with K562 it was 1500 nM.

On to `CC(C)=CCC12OC(C)(C)C3CC4(Oc5c(c(O)cc6c5C(C)(C)[C@@H](C)O6)C(=O)C4=CC31)C2=O` (some centres undefined), for which the GI50 stood at 700 nM in the test with HL-60 and 1700 nM with K562.

On to `CC(C)=CC[C@@]12OC(C)(C)C3C[C@H](C=C4C(=O)c5c(O)cc6c(c5O[C@]431)C(C)(C)[C@H](C)O6)C2=O`, for which the GI50 was found to be 1900 nM in the test on HL-60 and 3600 nM in the test on K562.

Regarding `CC(C)=CCC12OC(C)(C)C3CC4(Oc5c(c(O)cc6c5C(C)(C)[C@H](C)O6)C(=O)C4=CC31)C2=O` (some centres undefined), the 50% growth inhibitory concentration (GI50) was 900 nM in the test on HL-60 and 1600 nM with K562.

For `CC(C)=CC[C@@]12OC(C)(C)[C@H]3C[C@H](C=C4C(=O)c5c(O)cc6c(c5O[C@]431)C(C)(C)[C@@H](C)O6)C2=O`, the GI50 was found to be 1200 nM in the test on HL-60 and 2100 nM in the test with K562.

Consider `C=CC(C)(C)c1c(O)cc(O)c2c1O[C@]13[C@H](C2=O)[C@@H](OCC)[C@@H]2C[C@H]1C(C)(C)OC3(CC=C(C)C)C2=O`, for which the concentration for 50% growth inhibition (GI50) was 4500 nM with HL-60 and 2100 nM in the test with K562.
